Results: ChEMBL document CHEMBL2057093, “New oxirane derivatives of 1,4-naphthoquinones and their evaluation against T. cruzi epimastigote forms” (Bioorg Med Chem, 2012)

Columns and labels:
Trypanosoma cruzi [1] = test: Antitrypanosomal activity against Trypanosoma cruzi Y epimastigotes after 72 hrs by Neubauer counter-based microscopic analysis; format: functional, organism-based
In short: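 T. cruzi Y epimastigotes (10^6 cells/mL) grown in BHI medium with 10% fetal bovine serum at 28 °C and exposed to compounds from 5 mM DMSO stocks for 72 h. Parasites counted directly in a Neubauer chamber by light microscopy. Untreated and 1% DMSO (v/v) cultures served as negative controls. IC50 (50% growth inhibition) computed by Probit analysis.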

Trypanosoma cruzi [2] = test: Antitrypanosomal activity against Trypanosoma cruzi Y epimastigotes assessed as cell death at 50 uM after 72 hrs by propidium iodide staining-based flow cytometric analysis; format: functional
In short: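 T. cruzi Y epimastigotes at 5 × 10^5 cells/mL exposed to compound at 50 µM for 72 h. Cells then centrifuged (1500 g), washed in PBS and stained with 30 µg/mL propidium iodide for 15 min. Flow cytometry acquired 10,000 events in the epimastigote gate, and PI-positive cells were counted as dead. Mean and SD from at least two independent experiments in duplicate.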

[3] = Cytotoxicity against african green monkey Vero cells after 72 hrs by spectrophotometric analysis; format: cell-based; conditions: chlorocebus sabaeus
In short: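 VERO kidney fibroblasts kept in DMEM with 5% fetal bovine serum and HEPES. Seeded at 10^5 cells/well and allowed to adhere 24 h at 37 °C, then exposed to compounds for 72 h. Cells were PBS-washed, fixed in 0.2% formaldehyde, stained 1 h with 0.2% Coomassie Brilliant Blue R-250, and eluted with 1% SDS. Absorbance read at 595 nm. CC50 by Probit from triplicate runs.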

| Compound | IC50 (Trypanosoma cruzi [1]) | Activity (Trypanosoma cruzi [2]) | CC50 at 72 h [3] |
| --- | --- | --- | --- |
| CC1(C)CCC23CC2(O1)C(=O)c1ccccc1C3=O (stereo not given) | 60.9 µM | 3.1% | 66 µM |
| CC1(C)CCC2=C(O1)C(=O)C1=C(CCCC1)C2=O | 16.3 µM | 84.2% | 11.7 µM |
| CC1(C)CCC2=C(O1)C1(CO1)C1=C(CCCC1)C2=O (stereo not given) | 16.4 µM | 17.9% | 58.1 µM |
| COC1=CC(=O)c2ccccc2C12CO2 (stereo not given) | 1.13 µM | 74.2% | 44 µM |
| C=CCOC1=CC(=O)c2ccccc2C1=O | 0.02 µM | 86.3% | < 1 µM |
| C=CCOC1=CC(=O)c2ccccc2C12CO2 (stereo not given) | 0.2 µM | 84.5% | < 1 µM |
| O=C1C(Cl)=C(Cl)C2(CO2)c2ccccc21 (stereo not given) | 9.48 µM | 84.7% | 19 µM |
| CC1(C)CCC2=C(O1)C1(CO1)c1ccccc1C2=O (stereo not given) | 0.05 µM | 85.6% | > 50 µM |
| CC1(C)CC2=C(O1)C1(CO1)c1ccccc1C2=O (stereo not given) | 19.3 µM | 88.5% | 19 µM |
| CC1(C)CC2=C(O1)C(=O)c1ccccc1C2=O | 8.8 µM | 91.4% | 2.7 µM |
| COC1=CC(=O)c2ccccc2C1=O [2-Methoxy-1,4-naphthoquinone] | 3.19 µM | 82.3% | 13 µM |
| CC1(C)CCC2=C(O1)C(=O)c1ccccc1C2=O [ALPHA-LAPACHONE] | 3.19 µM | 82.7% | 1.2 µM |
| O=C(Cn1ccnc1[N+](=O)[O-])NCc1ccccc1 [BENZNIDAZOLE] | 11.5 µM | 26.8% | 48 µM |
| O=C1C(Cl)=C(Cl)C(=O)c2ccccc21 [Dichlon] | 0.09 µM | 84.3% | 6.3 µM |
| CC1(C)CCC2=C(O1)c1ccccc1C(=O)C2=O [LAPACHONE] | < 3.1 µM | 91.3% | < 3.1 µM |
